The source made the active and inactive calls. The rule behind the calls is not given here.
How the values were obtained:
Nucleic Acid [1] = experiment: Binding affinity to salmon testes DNA at drug/DNA ratio of 0.01 by linear dichroism analysis; format: nucleic-acid assay; settings: Salmonidae
In short: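 Flow linear dichroism in 10 mM phosphate buffer pH 7.2. Samples oriented in a rotating cylindrical cuvette (0.14 cm path, 800 rpm) at several drug/DNA ratios.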

Jurkat [2] = experiment: Cell cycle arrest in UV-A irradiated human Jurkat cells assessed as accumulation at S phase at 5 uM after 24 hrs by propidium iodide based flow cytometry (reference value: 25.3 %); format: functional
In short: (§1)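 Exponentially growing Jurkat cells (5×10^5) irradiated with UV-A (365 nm lamp, 2.5 J/cm²) in presence of compound. After 24 h: fixed in ice-cold 70% ethanol, lysed with RNAse A, stained with PI (10 µg/ml), analysed by flow cytometry. Phases calculated on living cells; subG1 is hypodiploid DNA peak.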

MCF7 [3] = experiment: Phototoxicity in 2.5 J/cm'2 UV-A irradiated human MCF7 cells assessed as cell viability after 72 hrs by MTT assay in presence of radical scavenger DMTU; format: functional, cell-based
In short: (§2)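 MCF-7 cells given compound plus scavenger in HBSS, 30 min at 37 °C, then UV-A (2.5 J/cm², 365 nm lamp). Medium replaced; viability by MTT after 72 h. Means ± SEM of at least three independent experiments.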

Jurkat [4] = experiment: Induction of apoptosis in 3.75 J/cm'2 UV-A irradiated human Jurkat cells assessed as necrotic cells at 10 uM after 24 hrs by Annexin-V-FITC and propidium iodide based flow cytometry (reference value: 4.2 %); format: functional
Nucleic Acid [5] = experiment: Induction of photo-induced DNA damage in Escherichia coli pBR322 DNA at drug:DNA ratio of 1:3 by agarose gel electrophoresis in presence of nitrogen flux; format: nucleic-acid assay
In short: (§3)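 Supercoiled pBR322 (100 ng) in 10 mM phosphate buffer pH 7.2 irradiated with UV-A (3.75 J/cm²) at [DNA]/[drug] 1/3, with additives, under nitrogen or in deuterated buffer as stated. Aliquots then incubated at 37 °C with Fpg or Endo III. Run on 1% agarose in TAE, 80 V for 2 h, stained with ethidium bromide; Form I/II fractions from band densitometry.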

Jurkat [6] = experiment: Induction of apoptosis in UV-A irradiated human Jurkat cells assessed as loss of mitochondrial membrane potential after 6 hrs by cytofluorimetric analysis; format: functional, cell-based
In short: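 Jurkat cells 6, 12 and 24 h after UV-A (2.5 J/cm²) with compound, resuspended in HBSS with JC-1 (1 μg/ml). Green (FL1) and orange (FL2) fluorescence collected by flow cytometry, ≥10000 events; cells with monomeric JC-1 counted as collapsed potential. Mean ± SEM of three experiments.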

Jurkat [7] = experiment: Induction of apoptosis in UV-A irradiated human Jurkat cells assessed as increase in number of damaged lysosomes at 5 to 10 uM by acridine orange-based flow cytometry; format: functional, cell-based
In short: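 Lysosomal stability in Jurkat cells 6, 12 and 24 h after UV-A (2.5 J/cm²) with compound. Cells resuspended in RPMI-1640 with 1 µM acridine orange; flow cytometry, excitation 488 nm, emission in FL3. Mean ± SEM of three experiments.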

Jurkat [8] = experiment: Cell cycle arrest in UV-A irradiated human Jurkat cells assessed as accumulation at S phase at 10 uM after 24 hrs by propidium iodide based flow cytometry (reference value: 25.3 %); format: functional; in short: as §1
[9] = Drug uptake in mitochondria of human NCTC-2544 cells at 10 uM after 2 hrs by fluorescence microphotography; format: ADME; settings: nctc-2544, 2 h
In short: (§4)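 NCTC-2544 cells attached in Petri dishes, given compound at 10 μM for 2 h, washed with HBSS. Then 30 min with Rhodamine 123 (mitochondria), LysoTracker RED, CellMask Orange (plasma membrane) or ER-Tracker. Blue compound fluorescence overlaid on probe images by video-confocal microscopy.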

MCF7 [10] = experiment: Phototoxicity in 2.5 J/cm'2 UV-A irradiated human MCF7 cells assessed as cell viability after 72 hrs by MTT assay in presence of radical scavenger mannitol; format: functional, cell-based; in short: as §2
[11] = Phototoxicity in 2.5 J/cm'2 UV-A irradiated human NCTC-2544 cells after 72 hrs by MTT assay; format: functional, cell-based; settings: NCTC-2544, light or radiation study
In short: (§5)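 HL-60 and Jurkat (8×10³/well, RPMI-1640) and MCF-7, LoVo, NCTC-2544 (5×10³/well; DMEM or Ham's F12) preincubated 18 h at 37 °C, 5% CO₂. Compound in DMSO diluted in HBSS pH 7.2, 30 min at 37 °C, then UV-A at 2.5 or 3.75 J/cm². Medium replaced, 72 h incubation, MTT read-out. IC50 as mean ± SEM of three experiments.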

[12] = Drug uptake in endoplasmic reticulum of human NCTC-2544 cells at 10 uM after 2 hrs by fluorescence microphotography; format: ADME, cell-based; settings: nctc-2544, 2 h; in short: as §4
HL-60 = experiment: Phototoxicity in 3.75 J/cm'2 UV-A irradiated human HL60 cells after 72 hrs by MTT assay; format: functional, cell-based; settings: HL-60, light or radiation study; in short: as §5
Jurkat [13] = experiment: Phototoxicity in 3.75 J/cm'2 UV-A irradiated human Jurkat cells after 72 hrs by MTT assay; format: functional, cell-based; settings: light or radiation study
In short: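 Jurkat cells (8 × 10³/well) in RPMI-1640 with 10% FBS, held 18 h at 37 °C, 5% CO2. Compound stock in DMSO was diluted in HBSS pH 7.2 and added for 30 min at 37 °C. Cells were UV-A irradiated (lamp mainly 365 nm, 4.0 mW/cm²), then returned to medium for 72 h. MTT readout. IC50 is the mean ± SEM of three experiences.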

Nucleic Acid [14] = experiment: Induction of photo-induced supercoiled Escherichia coli pBR322 DNA damage at drug:DNA ratio of 1:3 by agarose gel electrophoresis in presence of DABCO; format: nucleic-acid assay; in short: as §3
Jurkat [15] = experiment: Induction of lipid peroxidation in 3.75 J/cm'2 UV-A irradiated human Jurkat cells assessed as increase in TBARS formation after 24 hrs by thiobarbituric acid assay; format: functional, cell-based
In short: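 Lipid peroxidation measured as MDA–thiobarbituric acid adducts, with BHT added to samples; calibrated to a 1,1,3,3-tetraethoxypropane standard curve; protein by Peterson method.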

Jurkat [16] = experiment: Induction of apoptosis in 3.75 J/cm'2 UV-A irradiated human Jurkat cells assessed as viable cells at 10 uM after 24 hrs by Annexin-V-FITC and propidium iodide based flow cytometry (reference value: 91%); format: functional; settings: light or radiation study, read-out: Activity
Jurkat [17] = experiment: Cell cycle arrest in UV-A irradiated human Jurkat cells assessed as accumulation at G1 phase at 10 uM after 24 hrs by propidium iodide based flow cytometry (reference value: 64.4 %); format: functional; in short: as §1
Jurkat [18] = experiment: Cell cycle arrest in UV-A irradiated human Jurkat cells assessed as accumulation at G1 phase at 5 uM after 24 hrs by propidium iodide based flow cytometry (reference value: 64.4 %); format: functional; in short: as §1
Nucleic Acid [19] = experiment: Induction of photo-induced supercoiled Escherichia coli pBR322 DNA damage assessed as single strand break at drug:DNA ratio of 1:3 by agarose gel electrophoresis in presence of D2O buffer; format: nucleic-acid assay; in short: as §3
Jurkat [20] = experiment: Induction of apoptosis in 3.75 J/cm'2 UV-A irradiated human Jurkat cells assessed as early apoptotic cells at 5 uM after 24 hrs by Annexin-V-FITC and propidium iodide based flow cytometry (reference value: 1.9 %); format: functional

Activity (Nucleic Acid [1]): inactive
Drug uptake [9]: Active
Drug uptake [12]: Active
Compound: CCOC(=O)c1c2c(c(C)n1C)-c1c(cc(S(=O)(=O)c3ccccc3)c(=O)n1C)CC2
Activity (Jurkat [2]): 46.9%
Activity (MCF7 [3]): inactive
Activity (Jurkat [4]): 8.6%
Activity (Nucleic Acid [5]): inactive
Activity (Jurkat [6]): Active
Activity (Jurkat [7]): Active
Activity (Jurkat [8]): 55.6%
Activity (MCF7 [10]): inactive
IC50 [11]: 2400 nM
IC50 (HL-60): 900 nM
IC50 (Jurkat [13]): 800 nM
Activity (Nucleic Acid [14]): inactive
Activity (Jurkat [15]): Dose-dependent effect
viability at 10 µM (Jurkat [16]): 45.2%
Activity (Jurkat [17]): 39.1%
Activity (Jurkat [18]): 48.9%
Activity (Nucleic Acid [19]): Active
Activity (Jurkat [20]): 14.4%
